Assay outcomes: PubChem, several laboratories
Only some compounds are listed: those with a hit (about 3.7% of all), similar ones and a draw of the others.
proCasp3 act = activators of human procaspase-3 | P42574 | AID 463141 | recombinant procaspase-3 D3A, Ac-DEVD-pNA absorbance 405 nm | activation, % at 8.5 µM | actives 0.11% (n = 330,000);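 active = activation above the mean of all tested compounds plus 3 SD, cut at about 21% in these data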
Target sequence (P42574 whole entry D9A/D28A/D175A): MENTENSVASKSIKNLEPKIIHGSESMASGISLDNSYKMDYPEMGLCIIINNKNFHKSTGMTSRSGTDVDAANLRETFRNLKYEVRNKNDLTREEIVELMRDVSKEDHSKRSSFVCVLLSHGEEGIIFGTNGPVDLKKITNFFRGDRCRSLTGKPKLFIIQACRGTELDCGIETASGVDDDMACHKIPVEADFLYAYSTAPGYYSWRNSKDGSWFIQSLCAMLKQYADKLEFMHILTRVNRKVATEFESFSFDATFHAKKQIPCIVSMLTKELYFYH
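Test system: Procaspase-3 D3A mutant, all three cleavage aspartates alanine | Dosing: Single dose, 8.5 µM nominal compound, 0.8% DMSO | Schedule: 1 h preincubation, 2 h reaction | Technique: 405 nm absorbance of p-nitroaniline, reads at 0 and 120 min | Repeats: One well per compound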
MPTP block = blocks calcium-induced mitochondrial swelling | isolated mouse mitochondria, Ca2+ swelling absorbance, 30 min | AID 602449 | actives 1.4% (n = 360,000) | inhibition, % at 10 µM;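 active = inhibition of 50% or more, scaled per plate between neutral and stimulator controls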
proCasp7 act = counter-screen for procaspase-3 activators: activators of human procaspase-7 | actives 0.093% (n = 330,000) | recombinant procaspase-7, Ac-DEVD-pNA absorbance 405 nm; D23A/D198A/D206A triple mutant, cannot self-cleave; scale: DMSO 0, 5 µM enzyme 100 | AID 463210 | activation, % at 8.5 µM | P55210;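 active = percent activation above the screen-wide mean plus 3 SD, cut at about 25% in these data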
Target sequence (P55210 whole entry D23A/D198A/D206A): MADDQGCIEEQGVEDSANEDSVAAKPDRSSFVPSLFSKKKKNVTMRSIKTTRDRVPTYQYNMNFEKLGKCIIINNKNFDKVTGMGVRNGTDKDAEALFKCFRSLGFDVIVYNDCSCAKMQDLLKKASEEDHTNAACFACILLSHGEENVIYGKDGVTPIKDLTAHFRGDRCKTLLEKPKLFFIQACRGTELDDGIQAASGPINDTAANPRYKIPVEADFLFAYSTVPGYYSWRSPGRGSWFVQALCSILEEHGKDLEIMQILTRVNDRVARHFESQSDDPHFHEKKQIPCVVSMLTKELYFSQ
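Material: Procaspase-7 triple mutant (PC-7 D3A) | Quantity: 2 µM procaspase-7 mutant as dispensed | Reagent: DEVD-pNA substrate | Times: 1 h preincubation, 2 h reaction | Technique: 405 nm absorbance of p-nitroaniline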
aDG glyco act = alpha-DG glycosylation activation; activation, % at 10 µM; actives 0.22% (n = 360,000); Pro5-aDG cells, alpha-DG glycosylation AlphaScreen (IIH6); 0% Pro5, 100% B10-LARGE cell signal;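 active = activation of at least 8% versus controls, or a plate z-score of at least 8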;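 note: Pro5 are CHO cells carrying HIG-tagged alpha-DG that lacks glycosylation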
NR3A LBD binder = modulates the human NR3A ligand-binding domain; actives 2.5% (n = 340,000); Tm shift relative to glycine control, % at 25 µM; NR3A LBD differential scanning fluorimetry, Tm shift; 0% = protein alone, 100% = glycine-bound protein;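 active = melting temperature shift of at least 10% of the positive control shift, at one fixed dose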
Rh123 counter = mitochondrial membrane potential, counter-screen. shares compounds with MPTP block. isolated mitochondria, Rhodamine 123 fluorescence. inhibition, % at 10 µM. actives 78% (n = 5,000). AID 624504; in the data active = inhibition above about 22%
MPTP abs DR = MPTP inhibition, dose response swelling confirmation; shares compounds with MPTP block; isolated mitochondria swelling, absorbance; IC50, µM; actives 58% (n = 780); AID 651561; in the data active = IC50 below about 20 µM
MPTP counter DR = active in counter-screen for permeability transition pore inhibitors; shares compounds with MPTP block; isolated mitochondria counterscreen, fluorescence read-out; IC50, µM; actives 49% (n = 780); AID 651564; in the data active = IC50 below about 80 µM
Numbers stand for hits; . = inactive; / = no result given; + = active, no number.

SMILES | proCasp3 act | MPTP block | proCasp7 act | aDG glyco act | NR3A LBD binder | Rh123 counter | others
c1ccc(CNc2nc(-c3cccs3)nc3ccccc23)cc1 | / | 50.6 | / | . | 23.9 | 57.6
CCn1c2c(c(=N)c3c1CCC3)CCC2 | . | . | . | . | . | /
Cc1ccc(S(=O)(=O)N2CCN(c3ncnc4sccc34)CC2)cc1C | / | 89.6 | / | . | . | 93.6
Cc1ccc(NC(=S)NC(NC(=O)c2ccccc2C)C(Cl)(Cl)Cl)c(C)c1 (configuration not stated) | . | 92.8 | . | . | . | 81.9
CCc1ccc(NC(=O)COC(=O)C2(c3ccc(Cl)cc3)CCCC2)cc1 | . | 65 | . | . | . | 75
NNC(=S)Nc1ccc(S(=O)(=O)N2CCOCC2)cc1 | . | . | . | . | . | /
CCNC(=O)OCc1cn(-c2ccc(Cl)cc2)nn1 | . | . | . | . | . | /
CCCCC(=O)NC(c1ccc([N+](=O)[O-])cc1)c1c(O)ccc2ccccc12 (configuration not stated) | . | 69 | . | . | . | 79
CC(=O)c1ccc(S(=O)(=O)N2CCN(CC(=O)Nc3ccnn3C3CCCC3)CC2)cc1 | / | . | / | . | . | /
Cc1ccc(S(=O)(=O)/N=C(/Nc2ccc([N+](=O)[O-])cc2[N+](=O)[O-])c2ccccc2)cc1 | . | 86.5 | . | . | . | 92.1
Cc1sc(NC(=O)CN2CCCC2)nc1-c1ccc2c(c1)CCN2C(=O)c1cccc(F)c1 | . | 58.7 | . | 2.7 | . | . | MPTP abs DR=.;MPTP counter DR=35
COc1cc(NC(=O)C2(C)CCCN2C)cc(OC)c1OC (configuration not stated) | / | . | / | . | / | /
CC(C)(C)C1CCC2(CC1)C(C#N)=C(SCC(=O)NC1CCCCC1)NC(=O)C2C#N (configuration not stated) | . | 79 | . | . | 12 | 88
CN(C)c1ccc(-c2ccc3c(=O)c4ccccc4n(C)c3c2)cn1 | . | . | . | . | . | /
OC(CN1CCCCCC1)CN(c1ccccc1)c1ccccc1 (configuration not stated) | . | 67.1 | . | . | . | 51.1
COc1ccc(N2C(=O)c3ccccc3NC(=O)C2C(=O)NCCc2ccccc2F)cc1 (configuration not stated) | / | . | / | . | / | /
O=C(N[C@@H](Cc1ccccc1)C(=O)N1CCN(S(=O)(=O)c2ccccc2F)CC1)c1ccco1 | . | . | . | . | . | /
COc1ccc(CN2C(=O)CCC2(C)c2nnnn2-c2ccc3c(c2)OCCO3)cc1 (configuration not stated) | / | . | / | . | / | /
CSc1nc(N)nc2c1ncn2CC(=O)NCCNc1ccc([N+](=O)[O-])cn1 | . | . | . | . | . | /
N=c1c2c(-c3ccccc3)c(-c3ccccc3)n(Cc3ccccc3)c2ncn1CCCn1ccnc1 | . | 55.5 | . | . | . | .
O=C(O)c1ccccc1-c1c2cc(I)c(=O)c(I)c-2oc2c(I)c(O)c(I)cc12 | . | 78.6 | . | . | . | .
NC(=S)NN=Cc1cc(-c2cccc(N)c2)ccn1 | / | . | / | . | / | /
CC(=O)c1ccc(N2CCN(C(=S)Nc3ccc(Cl)c(Cl)c3)CC2)cc1 | . | 94 | . | . | . | 77
O=C(CNc1cccc(S(=O)(=O)N2CCCCC2)c1)Nc1ccc(C(F)(F)F)cc1 | / | 81.0 | / | . | / | 76.4
CC(C)c1ccc(NC(=S)Nc2ccc3cn[nH]c3c2)cc1 | . | . | . | . | . | /
SMILES | proCasp3 act | MPTP block | proCasp7 act | aDG glyco act | NR3A LBD binder | Rh123 counter | others
C[C@H]1CN([C@@H](C)CO)C(=O)CCCn2nncc2CO[C@@H]1CN(C)S(=O)(=O)c1cccc(F)c1 | / | . | / | . | / | /
COc1ccc(NC(=O)CCNS(=O)(=O)c2cc(Br)cnc2N)cc1OC | . | . | . | . | . | /
O=S(=O)(Nc1nc2ccccc2s1)c1cnc(Cl)c(Br)c1 | . | 89.7 | . | . | . | 85.5
N#Cc1cnc2sc3ccccc3n2c1=N | . | 72 | . | . | . | 81
CCN(CC#CCC(O)(c1ccccc1)C1CCCC1)C(C)C (configuration not stated) | . | 77.7 | . | . | . | . | MPTP abs DR=.;MPTP counter DR=.
OCCNCc1cc(Br)ccc1OCc1ccc(Cl)cc1Cl | / | 81.9 | / | . | . | 20.3
c1ccc(CNc2nc(-c3ccccn3)nc3ccccc23)cc1 | . | . | . | . | . | /
O=C(Nc1cccc(C(F)(F)F)c1)C12CC3CC(CC(C3)C1)C2 | . | 63.6 | . | . | . | 42.5
c1ccc2c(c1)ncn2CCCCOc1ccc2c(c1)CCC2 | . | 88.3 | . | . | . | 95.8
COc1ccc(C(O)c2ncc(-c3ccccc3Cl)[nH]2)cc1F (configuration not stated) | / | . | / | . | / | /
O=C(Nc1ccc(Cl)cc1)Nc1ccccc1C(=O)NCc1ccco1 | . | . | . | . | . | /
CC(C)(C)CC(C)(C)NC(=S)Nc1ccc(S(=O)(=O)N2CCOCC2)cc1 | . | 100.0 | . | . | 22.1 | 77.5
Cc1ccc(C(=O)NCCN2C3=NC[C@H](C(C)C)N3C[C@H]2Cc2ccc(O)cc2)cc1Br | . | . | . | . | . | /
COc1ccc2sc(-c3ccc(SC)cc3)c(C#CC(C)(C)O)c2c1 | . | . | . | . | . | /
Cc1cccc(NS(=O)(=O)c2ccc(C3CCCCC3)cc2)c1 | . | 90.2 | . | . | . | 92.8
O=C(c1ccccc1)N1CCCc2ccccc21 | . | . | . | . | . | /
CN(C)S(=O)(=O)c1ccc(NC(=O)CSc2nnc(-c3ccco3)o2)cc1 | . | . | . | . | . | /
Oc1c(N=Nc2ccccn2)ccc2ccccc12 | . | 53.7 | . | . | . | .
Cn1cc(-c2coc3c(C(=O)NCc4ccco4)cccc23)cn1 | / | . | / | . | / | /
CCN(CC(=O)Nc1ccc2c(c1)OCCO2)C(=O)c1ccc(C(F)(F)F)cc1 | . | . | . | . | . | /
CN(C)c1ccc(N=Nc2nc3ccccc3n2C)cc1 | . | 66.2 | . | . | . | .
OCCN1CCN(CC/C=C2/c3ccccc3Sc3ccc(C(F)(F)F)cc32)CC1 | . | 91 | . | . | . | .
S=C(NCc1ccco1)Nc1cccc(Cl)c1 | . | 59.9 | . | . | . | 72.7
Clc1nc(NCc2cccnc2)nc(N2CCOCC2)n1 | . | . | . | . | . | /
O=S(=O)(Nc1cccnc1Cl)c1ccc(-c2ccccc2)cc1 | . | . | . | . | . | /
COC(=O)c1ccc(NC(=S)NC2CCCCC2)cc1 | . | 90.1 | . | . | . | 79.5
CCOC(=O)C1=NNC2C(=O)N(C3CCCCC3)C(=O)C12 (configuration not stated) | . | . | . | . | . | /
